Screening results as filed in PubChem.
Shown are actives, neighbours in structure and some others; about 1.9% of the full set was active somewhere.
Hck Nef HTS: inhibitors of Nef-activated human Hck kinase, primary screen, biochemical, Z-Lyte FRET, 384-well, Hck-YEEI | Tyrosine-protein kinase HCK (Homo sapiens), P08631 | Recombinant Hck-YEEI plus Nef, Z-Lyte FRET kinase assay | inhibition, % at 20 µM | hit rate 0.68% among 220,000;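 active means Hck-Nef kinase inhibition above about 50%, limit read from the data; inactive means inhibition below that limit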
Runt-SMMHC FRET: inhibitors of RUNX1 Runt–CBFb-SMMHC binding, primary screen, biochemical, FRET, Cerulean-Runt, Venus-CBFb-SMMHC, uHTS; hit rate 0.74% among 220,000; AID 1434, 2008; Runt-related transcription factor 1 (Homo sapiens) + Core-binding factor subunit beta …; inhibition, % at 20 µM; Cerulean-Runt/Venus-CBFb-SMMHC FRET ratio 530/480, 1 h;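 active means mean inhibition across duplicate retests at 20 µM reaching about 50%, limit read from the data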;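 further: inhibitors lower the FRET ratio by blocking Runt binding to CBFb-SMMHC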
Target sequence (Q01196 whole entry, looked up): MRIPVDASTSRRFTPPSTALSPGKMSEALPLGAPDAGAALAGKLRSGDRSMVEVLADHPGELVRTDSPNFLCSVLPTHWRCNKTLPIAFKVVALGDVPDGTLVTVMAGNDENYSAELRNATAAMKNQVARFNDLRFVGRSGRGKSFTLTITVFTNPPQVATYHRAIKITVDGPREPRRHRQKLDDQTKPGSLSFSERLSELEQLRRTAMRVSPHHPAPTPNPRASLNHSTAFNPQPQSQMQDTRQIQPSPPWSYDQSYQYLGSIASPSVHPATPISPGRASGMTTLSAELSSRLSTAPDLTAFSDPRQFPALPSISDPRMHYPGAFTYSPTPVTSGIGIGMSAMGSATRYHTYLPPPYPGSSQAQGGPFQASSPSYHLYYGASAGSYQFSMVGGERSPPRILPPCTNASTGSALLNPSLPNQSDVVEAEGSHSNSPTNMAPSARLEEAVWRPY
Target sequence (Q13951 whole entry, looked up): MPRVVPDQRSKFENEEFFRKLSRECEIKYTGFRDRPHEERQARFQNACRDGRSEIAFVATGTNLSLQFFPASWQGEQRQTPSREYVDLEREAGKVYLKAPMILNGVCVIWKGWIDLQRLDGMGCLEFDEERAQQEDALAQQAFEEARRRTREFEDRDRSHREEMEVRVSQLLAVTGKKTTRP
RanGTP-Impb inh: inhibitors of RanGTP-importin-beta interaction, primary screen, biochemical, FRET, CFP-Ran, YFP-importin-beta, homogeneous | inhibition, % (concentration not given with the values) | hit rate 1.1% among 300,000 | cell-free CFP-Ran/YFP-importin-beta FRET ratio;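 active means more than half of the replicate wells show a fall in the fluorescence ratio signal beyond about 16%, limit read from the data, passing the limit was not always enough; inconclusive means exactly half of the replicate wells pass the set limit; inactive means fewer than half of replicates pass the limit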
Runt-CBFb FRET: inhibitors of RUNX1 Runt–CBFb binding, primary screen, biochemical, FRET, Cerulean-Runt, Venus-CBFb, uHTS; inhibition, % at 20 µM; hit rate 0.46% among 220,000; Cerulean-Runt/Venus-CBFb FRET ratio 530/480, 1 h;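 active means inhibition over about 50% at 20 µM in the single-dose screen, limit read from the data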
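Buffer or medium: Tris pH 7.5 buffer with BSA. Assay system: Cerulean-labeled Runt domain protein. Amount: each fluorescent fusion protein 100 nM. Read-out basis: loss of energy transfer signal. Incubation: 1 h compound exposure, room temperature. Probe or stimulus: Venus-CBFb binding partner, 100 nM. Detection: FRET, excitation 422 nm, emission at 530 and 480 nm.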
Hits are given with their value; - = inactive; ? = inconclusive; . = no result shown; ! = repeats disagree.

SMILES	Hck Nef HTS	Runt-SMMHC FRET	RanGTP-Impb inh	Runt-CBFb FRET
CC(=O)c1c(N2CCN(c3cccc(Cl)c3)CC2)nc(=S)n(-c2ccccc2)c1C	-	-	46.4	-
CN(C)CCCNS(=O)(=O)c1cc(Cl)ccc1Cl	-	-	-	-
Cc1cccn2c(=O)c(/C=C(\C#N)C(=O)NC3CCS(=O)(=O)C3)c(Oc3ccccc3Cl)nc12 (stereo unspecified)	.	.	160.1	.
CN(C)CCCNc1nc(-c2ccccc2)nc2ccccc12	-	-	-	-
Oc1nc(Nc2cccc(Cl)c2)sc1/C=C1\C=Nc2ccccc21	-	-	-	-
CC(=O)Nc1cccc(C(=O)OCC(=O)NNC(=O)c2cccs2)c1	.	.	-	.
C=CCN(CC=C)c1nc2ccccc2nc1C(C#N)C(=O)OCCOC (stereo unspecified)	-	61.1	19.8	-
CCCCOC(=O)CSc1nc2ccccc2o1	-	-	-	-
COc1ccc(CCNC(=O)c2cc3c(=O)n4ccccc4nc3n(C3CCCCC3)c2=N)cc1	.	.	63	.
Cc1ccc(-c2nc(CS(=O)(=O)CC(=O)N3CCN(C)CC3)c(C)o2)cc1	.	.	158.0	.
CN1CC=C2C(C#N)=C(N)C(C#N)(C#N)C(c3cccc(Cl)c3Cl)C2C1 (stereo unspecified)	-	62.0	37.3	-
CCc1c(C)c(C#N)c2nc3ccccc3n2c1NCC1CCCO1 (stereo unspecified)	-	65.2	-	-
CCOCCCn1c(=N)c(S(=O)(=O)c2ccccc2)cc2c(=O)n3cc(C)ccc3nc21	.	.	160.0	.
c1ccc(CCNc2nc3ccccc3n3nnnc23)cc1	-	-	-	-
COC(=O)C1=CN(C(C)C)C=C(C(=O)OC)C1c1cc2c(cc1Br)OCO2	-	118.5	30.2	-
CC(C)N1CCc2c(sc(NC(=O)c3ccc(C(=O)c4ccccc4)cc3)c2C(N)=O)C1	.	.	63.5	.
O=C/C(=C\Nc1ccc(S(=O)(=O)CCO)cc1)c1nc2cc(Cl)ccc2o1	-	-	22	-
CCCCc1cc(=O)oc2cc(OCC(=O)N(CC)CC)c(Cl)cc12	-	-	-	-
O=C(O)c1cc(-c2ccc(/C=N/Nc3ccc(Cl)cc3)o2)ccc1Cl	-	81.5	-	-
Cc1noc(/C=C/N(C)C)c1S(=O)(=O)N1CCCC(C(=O)Nc2ccc(F)cc2F)C1 (stereo unspecified)	.	.	-	.
Cc1ccc(N2CC(C(=O)N3CCN(Cc4ccc5c(c4)OCO5)CC3)CC2=O)cc1 (stereo unspecified)	.	.	-	.
O=[N+]([O-])c1cccc(-c2csc(N/N=C/c3cccc(O)c3)n2)c1	-	-	-	-
COc1cccc(CN(C)Cc2cc(=O)oc3cc(O)c(Cl)cc23)c1	.	.	76.9	.
CN1CCN(c2nc(-c3ccccc3)c3cc(Cl)ccc3n2)CC1	-	56.6	?	-
COc1ccccc1N1CCN(C(=O)c2cc(=O)c3c(C)cc(C)cc3o2)CC1	.	.	-	.
SMILES	Hck Nef HTS	Runt-SMMHC FRET	RanGTP-Impb inh	Runt-CBFb FRET
COc1cccc(CNC(=O)C2CCN(S(=O)(=O)N3CCC(C)CC3)CC2)c1	.	.	-	.
N#C/C(=C\c1ccc(Cl)cc1)c1nc2ncccc2[nH]1	-	-	36.0	-
CCc1c(C)c2cc(Cl)c(O)c(CN(C)C)c2oc1=O	123	92	39	92
CCCCn1cc(S(=O)(=O)c2ccccc2)c(=O)c2cc(C)ccc21	.	.	-	.
N=c1c(C(=O)NC2CCCCC2)cc2c(=O)n3ccccc3nc2n1CC1CCCO1 (stereo unspecified)	.	.	171	.
CCCOc1c(Br)cc(C(=O)OCC(=O)NC2CC2)cc1OC	.	.	-	.
O=c1[nH]c(Nc2ccccc2)cc2cc(Br)ccc12	.	.	83.0	.
CCCNc1nc2nc3ccccn3c(=O)c2cc1C(=O)NCCN1CCOCC1	.	.	131	.
Cc1ccc(NC(=O)CSc2ncccn2)cc1F	-	-	96	-
O=C(CN1CCN(c2ccc(O)cc2)CC1)Nc1cc(S(=O)(=O)N2CCCCC2)ccc1Cl	61.1	-	-	-
COC(=O)c1ccc(-c2sc3nc(N4CCOCC4)c4c(c3c2N)CCCC4)o1	-	-	-	-
Cc1sc2ncn(CC(=O)NCCCC(=O)N3CCN(c4ccccc4)CC3)c(=O)c2c1C	-	-	-	54.8
Cc1ccc2nc(Nc3ccc4[nH]c(=O)[nH]c4c3)c(-n3nc(C)cc3C)nc2c1	-	-	40.2	-
Cc1csc(=O)n1CC(=O)OCC(=O)c1ccc(Br)cc1	.	.	-	.
O=C1NC(c2ccccc2O)Nc2ccccc21 (stereo unspecified)	.	.	-	.
Cc1cc(C)c2c(CC(=O)NC3CCS(=O)(=O)C3)coc2c1 (stereo unspecified)	.	.	-	.
N#Cc1ccc(N2C(=O)[C@@H]3C(C(=O)c4cnccn4)=NN[C@@H]3C2=O)cc1	-	-	-	-
CCN(CC)C1=CC2=CC(=C(C#N)C#N)CCC2CC1 (stereo unspecified)	-	83	.	-
FC(F)(F)c1cnc(Oc2cccc3ccccc23)c(Cl)c1	-	-	-	-
Cc1cccn2c(=O)c3cc(C(=O)NCC4CCCO4)c(=N)n(C4CCCC4)c3nc12 (stereo unspecified)	.	.	187	.
COc1ccc(C/C(C)=N/NC(=O)C2COc3ccccc3O2)cc1 (stereo unspecified)	-	-	-	-
CC(C)N1CCc2c(sc(NC(=O)c3ccc4ccccc4c3)c2C(N)=O)C1	.	.	147.7	.
Cc1cc(=O)oc2cc3c(cc12)OCCN3	107	-	97	-
CCOC(=O)c1sc(N=NC2=C(O)CCCC2=O)c(C(=O)OCC)c1C	51	-	-	-
N#C/C(=C\c1ccc(-c2ccc([N+](=O)[O-])cc2)o1)C(=O)Nc1nc(-c2cccs2)cs1	67.1	-	-	-
SMILES	Hck Nef HTS	Runt-SMMHC FRET	RanGTP-Impb inh	Runt-CBFb FRET
C=CCOC(=O)C1=C[C@H](c2coc3ccccc3c2=O)[C@@H](CCCO)[C@H](OCC)O1	-	-	-	-
COc1ccc(NC(=O)CCNC(=O)c2ccco2)c(OC)c1	.	.	-	.
Cc1cc(C(=O)Oc2cccnc2)ccc1[N+](=O)[O-]	-	-	-	-
COc1ccc(NC(=O)Cn2cc(C#N)c3ccccc32)cc1	-	-	-	-
Cc1ccc(S(=O)(=O)Oc2cc(N)c3c(n2)CCC3)cc1	-	-	-	-
CN1c2ccccc2C(O)=C(C(=S)Nc2ccccc2)S1(=O)=O	-	-	-	-
CCC(C)(C)C1CCc2nc3ccccc3c(C(=O)OC(C)C(=O)Nc3c(C)n(C)n(-c4ccccc4)c3=O)c2C1 (stereo unspecified)	-	-	-	-
Cc1[nH]n(-c2ccccc2)c(=S)c1C=Nc1ccc([N+](=O)[O-])cc1	-	73.8	.	-
Cc1ccc(Cl)cc1NC(C#N)c1ccccc1 (stereo unspecified)	-	-	-	-
Cc1ccc(S(=O)(=O)Nc2nc3ccccc3nc2Nc2cccc(S(=O)(=O)N3CCCC3)c2)cc1	-	89.6	29.7	-
O=C(Nc1nc2c(s1)CCCC2)c1cccc(S(=O)(=O)N2CCCc3ccccc32)c1	-	-	-	-
C/C(CC(=O)Nc1cccnc1)=N\NC(=O)C(C)Oc1ccc(Cl)cc1Cl (stereo unspecified)	-	-	-	-
CC(C)c1cc(NCC2CCCO2)n2c(nc3ccccc32)c1C#N (stereo unspecified)	107.9	-	-	-
